Active and inactive are the calls of the source. The rule behind the calls is not given here.
Legend:
MCF7 = experiment: Antiproliferative activity against human MCF7 cells after 48 hrs by MTT colorimetric assay; format: functional, cell-based; conditions: MCF7, 48 h
How it was run: (§1)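 Cells seeded at 2 × 10⁴ cells/ml and grown 24 h, then exposed in exponential growth to final compound concentrations of 0.1 to 100 for 48 h. Survival read by MTT (0.5 mg/mL in DMEM, 4 h) with absorbance at 570 nm. Three replicate wells per concentration; each assay run at least three times.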

B16-F10 = experiment: Antiproliferative activity against mouse B16F10 cells after 48 hrs by MTT colorimetric assay; format: functional, cell-based; conditions: B16-F10, 48 h; how it was run: as §1
RAW264.7 [1] = experiment: Antiinflammatory activity in mouse RAW264.7 cells assessed as inhibition of LPS-induced PGE2 production; format: functional, cell-based
HepG2 = experiment: Antiproliferative activity against human HepG2 cells after 48 hrs by MTT colorimetric assay; format: functional, cell-based; conditions: HepG2, 48 h; how it was run: as §1
[2] = target: Prostaglandin G/H synthase 2 (Mus musculus) (UniProt Q05769)
Prostaglandin G/H synthase 2 (Mus musculus), sequence (Q05769 whole entry, looked up): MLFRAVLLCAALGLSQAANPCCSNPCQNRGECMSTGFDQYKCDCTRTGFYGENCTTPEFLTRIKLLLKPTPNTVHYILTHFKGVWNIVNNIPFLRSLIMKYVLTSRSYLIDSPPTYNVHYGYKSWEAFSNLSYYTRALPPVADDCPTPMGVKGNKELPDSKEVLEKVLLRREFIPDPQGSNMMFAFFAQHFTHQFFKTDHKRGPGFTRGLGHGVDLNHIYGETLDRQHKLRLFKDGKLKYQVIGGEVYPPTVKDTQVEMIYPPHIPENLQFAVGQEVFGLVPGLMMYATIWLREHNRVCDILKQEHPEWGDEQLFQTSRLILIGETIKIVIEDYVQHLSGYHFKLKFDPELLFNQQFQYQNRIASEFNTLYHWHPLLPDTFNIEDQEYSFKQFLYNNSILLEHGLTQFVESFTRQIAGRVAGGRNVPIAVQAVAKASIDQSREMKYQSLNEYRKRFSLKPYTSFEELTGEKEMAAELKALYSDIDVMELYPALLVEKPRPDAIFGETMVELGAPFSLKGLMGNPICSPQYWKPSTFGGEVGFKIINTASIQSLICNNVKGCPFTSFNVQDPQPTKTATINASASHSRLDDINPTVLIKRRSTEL

[3] = target: Prostaglandin G/H synthase 1 (Mus musculus) (UniProt P22437)
Prostaglandin G/H synthase 1 (Mus musculus), sequence (P22437 whole entry, looked up): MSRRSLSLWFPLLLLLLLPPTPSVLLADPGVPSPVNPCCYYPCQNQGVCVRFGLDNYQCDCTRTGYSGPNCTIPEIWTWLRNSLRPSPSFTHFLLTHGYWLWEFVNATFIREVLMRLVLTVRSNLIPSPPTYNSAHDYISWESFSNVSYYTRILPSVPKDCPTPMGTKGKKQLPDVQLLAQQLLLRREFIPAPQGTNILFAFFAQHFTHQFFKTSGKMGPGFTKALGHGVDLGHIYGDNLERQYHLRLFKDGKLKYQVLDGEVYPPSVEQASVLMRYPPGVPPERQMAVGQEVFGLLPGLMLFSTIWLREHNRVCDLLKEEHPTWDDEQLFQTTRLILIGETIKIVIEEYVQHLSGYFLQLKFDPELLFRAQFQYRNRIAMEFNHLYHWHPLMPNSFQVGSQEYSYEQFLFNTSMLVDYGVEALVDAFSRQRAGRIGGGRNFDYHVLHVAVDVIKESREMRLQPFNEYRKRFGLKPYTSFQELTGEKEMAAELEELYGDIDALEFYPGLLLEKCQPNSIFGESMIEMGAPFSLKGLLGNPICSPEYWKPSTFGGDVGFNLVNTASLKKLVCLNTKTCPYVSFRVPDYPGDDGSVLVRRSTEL

RAW264.7 [4] = experiment: Inhibition of LPS-induced COX2 expression in mouse RAW264.7 cells at 0.75 to 1.5 uM treated 15 mins before LPS challenge measured after 18 hrs by Western blotting; format: functional, cell-based
How it was run: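 RAW 264.7 cells (5 × 10⁵) were plated for 24 h, then pretreated with compound for 15 min before LPS stimulation for 18 h. Cells were lysed in lysis buffer and COX-2 protein was detected by Western immunoblot.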

SMILES	IC50 (MCF7) [µM]	IC50 (B16-F10) [µM]	IC50 (RAW264.7 [1]) [µM]	IC50 (HepG2) [µM]	IC50 [2] [µM]	IC50 [3] [µM]	inhibition (RAW264.7 [4])
O=C(NS(=O)(=O)c1ccc(Cl)cc1)c1cccc(C(=O)NS(=O)(=O)c2ccc(Cl)cc2)n1	4.2	6.2	0.87	3.8	1.9	41.5	
O=C(NS(=O)(=O)c1ccc(Br)cc1)c1cccnc1	8.3	9.7	2.8	6.7	4.9	40.5	
Cc1ccc(S(=O)(=O)NC(=O)c2cccnc2)cc1	15.5	18.5	8.8	12.3	18.2	> 50	
O=C(NS(=O)(=O)c1ccc(Br)cc1)c1ccccn1	6.8	8.5	1.9	5	3.6	> 50	
O=C(NS(=O)(=O)c1ccc(Br)cc1)c1cncc(C(=O)NS(=O)(=O)c2ccc(Br)cc2)c1	4.1	7.2	1.2	3.3	2.8	42.5	
Cc1ccc(S(=O)(=O)NC(=O)c2ccncc2)cc1	14.1	16.2	9.8	20.2	19.4	> 50	
O=C(NS(=O)(=O)c1ccc(F)cc1)c1cncc(C(=O)NS(=O)(=O)c2ccc(F)cc2)c1	7.9	8.8	1.9	6.2	5.6	40.2	
O=C(NS(=O)(=O)c1ccccc1)c1cccnc1	11.5	14.5	9.5	10.4	15.8	> 50	
O=C(NS(=O)(=O)c1ccc(Br)cc1)c1ccncc1	8.7	8.8	5.5	6.3	7.8	38	
O=C(NS(=O)(=O)c1ccc(Cl)cc1)c1ccncc1	10.1	12.4	8.9	7.9	12.6	41.2	
O=C(NS(=O)(=O)c1ccccc1)c1cccc(C(=O)NS(=O)(=O)c2ccccc2)n1	9.3	10.7	1.6	5.3	3.7	35.8	
O=C(NS(=O)(=O)c1ccc(Cl)cc1)c1ccccn1	9.8	9.4	2.8	8.1	6	39.7	
Cc1ccc(S(=O)(=O)NC(=O)c2ccccn2)cc1	11.8	16.7	5.9	12.1	8	> 50	
Cc1ccc(-c2cc(C(F)(F)F)nn2-c2ccc(S(N)(=O)=O)cc2)cc1 [CELECOXIB]	40.8	85.6	0.1	95.5			
O=C(NS(=O)(=O)c1ccc(F)cc1)c1cccnc1	10.6	13.8	8.6	9	11.7	> 50	
O=C(NS(=O)(=O)c1ccc(Br)cc1)c1cccc(C(=O)NS(=O)(=O)c2ccc(Br)cc2)n1	1.8	2.8	0.15	1.2	0.8	35.6	Active
O=C(NS(=O)(=O)c1ccc(F)cc1)c1ccncc1	13.9	13.8	9.2	12.4	12.1	> 50	
Cc1ccc(S(=O)(=O)NC(=O)c2cncc(C(=O)NS(=O)(=O)c3ccc(C)cc3)c2)cc1	10.8	9.2	2.2	10	8.5	> 50	
O=C(NS(=O)(=O)c1ccccc1)c1ccccn1	10.6	14.2	4.5	9.9	8.8	> 50	
O=C(NS(=O)(=O)c1ccccc1)c1cncc(C(=O)NS(=O)(=O)c2ccccc2)c1	10.6	11.3	2.6	9.2	7.9	36.9	
O=C(NS(=O)(=O)c1ccc(Cl)cc1)c1cccnc1	10.1	11.9	3.2	8.6	6.6	35.8	
Cc1ccc(S(=O)(=O)NC(=O)c2cccc(C(=O)NS(=O)(=O)c3ccc(C)cc3)n2)cc1	6.2	12.2	2.1	4.2	5.6	39.8	
O=C(NS(=O)(=O)c1ccc(F)cc1)c1ccccn1	11	10.9	3.3	8.5	6.3	43.8	
O=C(NS(=O)(=O)c1ccc(F)cc1)c1cccc(C(=O)NS(=O)(=O)c2ccc(F)cc2)n1	4.6	10	1.1	3.7	2.6	40.3	

— ChEMBL document CHEMBL1914339, “Design, synthesis and biological evaluation of pyridine acyl sulfonamide derivatives as novel COX-2 inhibitors” (Bioorg Med Chem, 2011)
